PGC1a acetyl inh – lowers PGC1a acetylation signal in U2OS cells. AlphaScreen anti-acetyl-lysine; with virally co-expressed GCN5 acetyltransferase. inhibition, % at 15.6 µM. 350,000 tested, 0.17% active;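 active means every replicate shows inhibition of at least 40%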;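 further: 0% = neutral control wells and 100% = positive control wells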
ERAP1 HTS inh – blocks human ERAP1 aminopeptidase activity; recombinant ERAP1, Leu-AMC fluorescence, 60 min; inhibition, % at 10.7 µM; 340,000 tested, 0.15% active;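 active means mean replicate inhibition of at least 30%, or all replicates individually reaching that 30% level; inactive means mean below 30% and not every replicate reaching it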;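 further: 0% = neutral control wells and 100% = L-leucinethiol positive control wells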
Target sequence (Q9NZ08 whole entry, looked up): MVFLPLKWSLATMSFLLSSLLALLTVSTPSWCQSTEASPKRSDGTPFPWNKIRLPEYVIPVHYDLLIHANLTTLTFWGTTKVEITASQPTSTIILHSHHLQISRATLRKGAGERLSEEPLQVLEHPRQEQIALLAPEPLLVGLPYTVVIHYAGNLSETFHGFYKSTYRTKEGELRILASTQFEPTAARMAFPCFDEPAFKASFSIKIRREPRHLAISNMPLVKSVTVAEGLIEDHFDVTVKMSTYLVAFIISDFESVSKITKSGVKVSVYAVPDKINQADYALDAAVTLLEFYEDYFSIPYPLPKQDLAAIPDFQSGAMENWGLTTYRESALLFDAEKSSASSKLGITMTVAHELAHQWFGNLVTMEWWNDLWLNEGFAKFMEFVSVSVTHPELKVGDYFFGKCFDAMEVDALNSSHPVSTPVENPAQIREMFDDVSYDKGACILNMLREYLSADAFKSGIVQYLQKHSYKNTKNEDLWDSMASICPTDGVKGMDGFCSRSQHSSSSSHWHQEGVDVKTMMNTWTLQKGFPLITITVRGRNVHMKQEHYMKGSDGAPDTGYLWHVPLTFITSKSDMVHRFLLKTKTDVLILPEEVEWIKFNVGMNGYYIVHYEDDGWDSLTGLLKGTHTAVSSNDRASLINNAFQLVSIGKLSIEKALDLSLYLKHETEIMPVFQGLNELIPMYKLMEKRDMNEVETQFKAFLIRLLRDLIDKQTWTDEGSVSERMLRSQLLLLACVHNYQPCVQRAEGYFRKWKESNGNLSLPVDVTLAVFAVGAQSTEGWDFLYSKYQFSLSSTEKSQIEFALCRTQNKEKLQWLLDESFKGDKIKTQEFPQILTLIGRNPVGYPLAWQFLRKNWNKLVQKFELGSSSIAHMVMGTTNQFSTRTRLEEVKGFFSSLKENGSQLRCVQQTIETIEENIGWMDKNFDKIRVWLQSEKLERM
rRNA inh HTS – inhibitors of bacterial rRNA selective over humanized ribosomes; 350,000 tested, 1.6% active; GFP signal change (wild-type ribosome), % (concentration not given with the values); E. coli WT GFP vs humanized-ribosome RFP mutants, fluorescence, 24 h; stronger effect = lower value; DMSO median 0, no signal -100;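 active means significant combined selectivity score with lowered wild-type GFP, culture density cut under 30%, mutant RFP and density less affected; inactive means any of these conditions unmet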
Cneo AK release – Cryptococcus neoformans lysis via adenylate kinase release. lysis activity, % at 15 µM. C. neoformans lysis, adenylate kinase release luminescence, 4 h; normalised: neutral wells 0, clomiphene wells 100. 360,000 tested, 0.2% active;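 active means mean lysis activity across replicates of at least 80%, whatever share of replicates individually reach that level; inactive means mean lysis activity below 80%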
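Material – Cryptococcus neoformans yeast cells · Quantity – 5 × 10^6 yeast cells/mL · Buffer or medium – YPD medium · Compound – single dose · Timing – 4 h static compound exposure, 37 °C, read 1 h post-reagent · Signal – adenylate kinase release luminescence · Read-out basis – lysis from increased AK signal · Benchmarks – Clomiphene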
Env fusion inh – HIV envelope-mediated fusion inhibition; AID 651610; 360,000 tested, 1.1% active; HeLa-JRFL Env/CEM21 cell fusion, luciferase; inhibition, % at 12.3 µM;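 active means mean replicate inhibition score of at least 50 and every replicate individually at or above 50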;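 further: 0% = plate neutral controls and 100% = maraviroc near 300 nM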
FGF22 binding – shifts melting point of recombinant human FGF22; Q9HCT0; recombinant FGF22 thermal shift, SYPRO orange fluorescence; percent of sucrose octasulfate shift, DMSO zero; activity (Tm shift, normalised), % at 9.99 µM; 340,000 tested, 1.5% active; AID 651658;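 active means mean Tm shift, scaled 0 neutral to 100 positive control, at about 1.3% or above, every replicate too, limit read from the data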
* = called active by the depositor; x = not tested or not shown; ! = repeats disagree; [ ] = another dose, or the depositor's remark. Most compounds without a hit are left out; they make up all but 3.5% or so of the library.

SMILES	PGC1a acetyl inh	ERAP1 HTS inh	rRNA inh HTS	Cneo AK release	Env fusion inh	FGF22 binding
C[C@@H]1CN([C@@H](C)CO)S(=O)(=O)c2ccc(Br)cc2O[C@H]1CN(C)C(=O)c1ccc2c(c1)OCO2	-7	10	-5	-1	-5	1
CCc1ccc2c(c1)C(c1ccc(N3CCOCC3)cc1)=NNC(c1ccncc1)=N2	x	-1	-18*	x	17	42
Cc1ccc(-c2nnc(NC(=O)c3ccco3)o2)c(C)c1	x	2	-24*	-9	x	-1
CC(C)NC(=O)Nc1ccc2c(c1)C(=O)N([C@@H](C)CO)C[C@@H](C)[C@@H](CN(C)C(=O)CCC(F)(F)F)OCCCC[C@@H](C)O2	6	0	1	-1	86*[16.7 µM]	0
COC(=O)[C@]1(Cc2ccccc2)N[C@H](CN(C)S(=O)(=O)c2ccc(C(C)(C)C)cc2)[C@@H]2C(=O)N(Cc3ccccc3)C(=O)[C@@H]21	9	x	25	-2	20	0
CCN1CCN(C(=S)c2ccc(OC)cc2)CC1	2	2	x	-2	9	43*
COCC(=O)NC[C@H]1N[C@H](CO)[C@@H]1c1ccc(C2=CCCC2)cc1	1	x	3	108*	x	x
COc1ccccc1C(CNC(=O)c1cccc(S(=O)(=O)N2CCCc3ccccc32)c1)N(C)C (stereo not given)	x	2	-8	-3	-7	0
O=C(COc1ccccc1Cl)NC(=S)N1CCc2ccccc21	x	-3	-52*	x	x	0
CCOC(=O)C1=C(C)N=c2s/c(=C\c3ccc(OCC(=O)O)cc3)c(=O)n2C1c1ccc(Cl)cc1 (stereo not given)	-7	-1	4	-2	3	0
COc1ccc(-c2c[n+](CC(=O)c3cccs3)c3n2CCC3)cc1	-3	-3	-21	x	-1	0
Cc1sc2ncnc(N3CCC(C(=O)NNC(=O)COc4cccc(C(F)(F)F)c4)CC3)c2c1C	x	-1	-19*	x	32	0
CCN(CC)CCN(C(=O)c1ccc2ccccc2c1)c1nc2cc3c(cc2s1)OCO3	x	0	-8	5	11	0
Cc1ccc2oc3c(SCc4nc5ccccc5[nH]4)nc(C)nc3c2c1	-13	2	-18	-1	-1	0
CCOC(=O)C1(CC2CCCCO2)CCN(Cc2nc3ccccc3[nH]2)CC1 (stereo not given)	x	4	0	-3	17	0
COc1ccccc1NC(=O)N[C@@H]1C=C[C@H](CC(=O)NCc2ccc(Cl)c(Cl)c2)O[C@@H]1CO	0	2	-11	0	74*[16.7 µM]	0
COc1cccc(Nc2nc3ccccc3nc2-n2nc(C)cc2C)c1	-5	5	11	5	-2	0
CCN(CC)c1ccc(C(=S)NC2CCCCC2)cc1	-8	0	-21*	-1	-19	0
CC(C)CNC(=O)CN1C(=O)NC(Cc2c[nH]c3ccccc23)C1=O (stereo not given)	x	0	10	x	-10	43*
Cc1c(Cl)c(=O)n2c(=O)c(Cl)c(C)n12	-3	1	13	-1	9	44*
CCOC(=O)NN1C(=O)c2ccccc2NC1c1ccccn1 (stereo not given)	x	1	8	0	4	0
CCC1(C)Cc2c(C#N)c(SC)nc(N3CCOCC3)c2CO1 (stereo not given)	-6	-2	-40*	0	14	0
CSc1nc(N)nc(SCC(=O)C(C)(C)C)c1C#N	-1	x	x	-2	x	x
O=C(/C=C/c1ccccc1Cl)Nc1cccc(S(=O)(=O)NC2=NCCCCC2)c1	x	x	x	x	-56	x
CCOC(=O)c1c(NC(=O)COC(=O)CCNS(=O)(=O)c2ccccc2)sc(C(=O)NC)c1C	0	38*	-8	2	x	0
SMILES	PGC1a acetyl inh	ERAP1 HTS inh	rRNA inh HTS	Cneo AK release	Env fusion inh	FGF22 binding
COc1cccc(C(=O)N(Cc2ccco2)Cc2cc3cccc(C)c3[nH]c2=O)c1	-6	x	x	0	-18	x
COc1ccccc1NC(=O)Cn1cc(C(=O)c2ccco2)c2ccccc21	-5	-4	-26*	1	-1	0
Cc1ccccc1NC(=S)N(Cc1ccccn1)Cc1ccccc1Cl	-15	2	-23*	x	-9	0
CCc1nc2c(OCc3ccc(C(F)(F)F)cc3)cccn2c1N(C)C(=O)c1ccco1	8	3	-7	1	57*	1
Cn1cccc1/C=C1\SC(=S)N(NC(=O)c2ccccc2O)C1=O	1	x	-28*	x	-8	0
Cc1cccc(C)c1NC(=S)Nc1ccc(Cl)c(Cl)c1	x	2	-58	-2	4	43*
OC1(c2ccc(OC(F)F)cc2)CSC(=Nc2cccnc2)N1C1CC1 (stereo not given)	-10	x	x	-2	75*	x
Cn1cnnc1SC1c2cccc3cccc(c23)C1NS(=O)(=O)c1ccccc1 (stereo not given)	-2	x	x	5	-5	x
C[C@H]1CCCCO[C@H](CN(C)Cc2ccc(C(=O)Nc3ccccc3N)cc2)[C@@H](C)CN([C@@H](C)CO)C(=O)c2cc(N(C)C)ccc2O1	x	x	2	x	x	x
C/C=C(\C)C(=O)NCCN1C2=NC[C@H](Cc3ccccc3)N2C[C@@H]1Cc1ccc(OC)cc1	x	1	-6	0	-193	0
CC1(Cc2ccccc2OC(F)(F)F)C(=O)Nc2cc(-c3ccccc3Cl)ccc21 (stereo not given)	x	-1	3	0	56*	0
CCCCN(CCCC)Cc1ccc(C(=O)NNC(=O)Nc2ccc(Cl)cc2)o1	-16	-2	4	-7	16	0
CS(=O)(=O)c1ccc(N)c(SSc2cc(S(C)(=O)=O)ccc2N)c1	2	39*	3	-1	-1	0
CN(C)c1ccc(C=c2c3ccccc3n3c2c2ccccc2[n+]3C)cc1	x	5	x	x	58*	0
CC(C)OCCCNC(=O)Cn1ccc2cc(S(=O)(=O)N3CCCCCC3)ccc21	-2	-1	14	2	5	0
Cn1c(=O)[nH]c(=O)c2cc(C(=O)c3cc(F)ccc3O)cnc21	12	6	x	x	-7	43*
C/C=C/c1ccc([C@@H]2[C@@H](CNC(=O)C3CC3)N(C(=O)CC)[C@H]2CO)cc1	-4	0	-3	93*	x	0
Cn1ccnc1SCC(=O)c1ccc(F)cc1	-1	x	13	1	1	0
COc1ccc(C(=O)C[n+]2cc(-c3ccc(OC)cc3)n3c2CCCC3)cc1	-1	10	-18	x	-20	43*!
CC(C)NC(=O)Nc1ccc2c(c1)C(=O)N([C@@H](C)CO)C[C@@H](C)[C@@H](CN(C)C(=O)NC1CCCCC1)OCCCC[C@H](C)O2	5	0	-3	92*	-5[16.7 µM]	0
C[C@H](CO)N1C[C@H](C)[C@@H](CN(C)Cc2ccc(Cl)c(Cl)c2)OCCCC[C@H](C)Oc2ccc(NC(=O)NC3CCCCC3)cc2C1=O	x	1	-1	0	45[16.7 µM]	-1
Cc1cnc(C(=O)OCC(=O)c2cc(C)n(C)c2C)cn1	3	2	10	x	-7	43*
O=C(N/N=C/C=C/c1ccccc1[N+](=O)[O-])c1cccs1	4	-2	10	3	-15	0
Cc1nc([N+](=O)[O-])c(C(=O)OCc2cccc(Br)c2)n1C	2	0	-18*	3	16	42
